For 18 compounds, IC50 and Activity results are on record in ChEMBL document CHEMBL1156155, “Synthesis and anticancer activity evaluation of 2(4-alkoxyphenyl)cyclopropyl hydrazides and triazolo phthalazines” (Bioorg Med Chem, 2010).

The test system of experiment [1] is A549. Kind of experiment: Growth inhibition of human A549 cells after 72 hrs by MTT assay. In kind it is functional, cell-based. The settings on record: A549, 72 h. Put shortly:
(§1)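 MTT colorimetric growth assay. Cells are seeded at 10,000–40,000 cells/mL depending on cell type and allowed to plate for 24 h, then cultured 72 h with or without compound. Formazan from mitochondrial MTT reduction is read spectrophotometrically at 570 nm (reference 630 nm). IC50 is the growth-inhibitory concentration.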
(In general: Tetrazolium dyes change colour on reduction, which living cells bring about.)

Experiment [2] has as its system PC-3. The experiment is described as follows: Growth inhibition of human PC3 cells after 72 hrs by MTT assay. In kind it is functional, cell-based. The settings on record: PC-3, 72 h. In outline:
as §1

The nature of experiment [3]: Growth inhibition of human U373 cells after 72 hrs by MTT assay. In kind it is functional, cell-based, U-373MG ATCC. The note with it: U373 MG. In outline: as §1
Experiment [4] concerns MCF7. The experiment is described as follows: Growth inhibition of human MCF7 cells after 72 hrs by MTT assay. In kind it is functional, cell-based. The note with it: MCF7, 72 h. In outline:
as §1

A short description of experiment [5]: Growth inhibition of human OE21 cells after 72 hrs by MTT assay. In kind it is functional, cell-based. The settings on record: OE21, 72 h. Put shortly:
as §1

Experiment [6] has as its system SK-MEL. Kind of experiment: Growth inhibition of human SK-MEL cells after 72 hrs by MTT assay. In kind it is functional, cell-based. Put shortly: as §1
The subject of experiment [7] is U-373MG ATCC. Kind of experiment: Anticancer activity against human U373 cells assessed as reduction in cell proliferation at 10 uM for 3 days by quantitative video microscopy relative to control. In kind it is functional, cell-based. In outline:
(§2)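 U373 glioblastoma cells filmed by computer-assisted phase-contrast (quantitative videomicroscopy) over three days of culture with or without compound. Cell population growth is judged from morphology: reduced proliferation is taken as cytostatic effect, direct cell killing as cytotoxic effect, and round-shaped cells as cell death. Comparison is against untreated control.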

The subject of experiment [8] is U-373MG ATCC. Kind of experiment: Anticancer activity against human U373 cells assessed as cell death at 10 uM for 3 days by quantitative video microscopy. In kind it is functional, cell-based. Put shortly: as §2
Experiment [9] relates to U-373MG ATCC. The experiment is described as follows: Cytostatic activity against human U373 cells assessed as increase in mitosis duration at 10 uM after 3 days by quantitative video microscopy relative to control. In kind it is functional, cell-based. In outline:
(§3)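 Human U373 glioblastoma cultures are recorded by quantitative videomicroscopy with or without compound. In-house software scores mitosis duration (min) and mitosis number, with number normalized to initial cell count at t = 0 h. Values are compared with untreated control.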

In experiment [10] the test system is U-373MG ATCC. The experiment is described as follows: Anticancer activity against human U373 cells assessed as reduction in cell proliferation at 5 uM for 3 days by quantitative video microscopy relative to control. In kind it is functional, cell-based. Put shortly:
as §2

The subject of experiment [11] is U-373MG ATCC. The experiment is described as follows: Anticancer activity against human U373 cells assessed as cell death at 5 uM for 3 days by quantitative video microscopy. In kind it is functional, cell-based. Put shortly:
as §2

Experiment [12] deals with U-373MG ATCC. The experiment is described as follows: Cytostatic activity against human U373 cells assessed as decrease in mitosis duration at 5 uM after 3 days by quantitative video microscopy relative to control. In kind it is functional, cell-based. In outline: as §3

Calls of active or inactive are those of the source. No cut-off for these calls is given here.

As for `CC(C)=CCC/C(C)=C/COc1ccc(C2CC2C(=O)NNc2nncc3ccccc23)cc1` (stereo not drawn), the IC50 (usually the point on the concentration scale where inhibition reaches its midpoint) in experiment [1] was 36 µM; in [2], 24 µM; in [3], 9 µM; in experiment [4], 23 µM; in [5], 9 µM; in experiment [6], 25 µM. Also, the result in experiment [7] and in experiment [9] was Active. In addition, the result in experiment [8] was inactive.

Consider `FC(F)(F)Oc1ccc(C2CC2c2nnc3c4ccccc4cnn23)cc1` (stereo not drawn), for which the IC50 in experiment [1] was determined as 37 µM; in experiment [2], 49 µM; in [3] it was 37 µM; in experiment [4] it was 37 µM; in [5], 30 µM; in [6], 57 µM.

In the case of `COc1ccc(C2CC2c2nnc3c4ccccc4cnn23)cc1` (stereo not drawn), the IC50 in experiment [1] was determined as 40 µM; in experiment [2], 29 µM; in experiment [3], 28 µM; in [4], 29 µM; in experiment [5], 26 µM; in experiment [6], 40 µM.

On to `CCOc1ccc(C2CC2c2nnc3c4ccccc4cnn23)cc1` (stereo not drawn), for which the results for the half-inhibitory concentration (IC50) in experiment [1], in [2] and in experiment [3] were 66 µM, greater than 100 µM and 44 µM, respectively.

Take `CC(C)=CCOc1ccc(C2CC2C(=O)NNC(=O)c2ccncc2)cc1` (stereo not drawn): the IC50 in experiment [1], in experiment [2] and in [3] was greater than 100 µM in each case.

With `CCOc1ccc(C2CC2C(=O)NNc2nncc3ccccc23)cc1` (stereo not drawn), the half-maximal inhibitory concentration (IC50) in [1] was greater than 100 µM; in experiment [2] it was 94 µM; in [3], 91 µM.

With `O=C(NNC(=O)C1CC1c1ccc(OCC(F)(F)F)cc1)c1ccncc1` (stereo not drawn), the IC50 was determined as 10 µM in [1]; 44 µM in [2]; 19 µM in [3]; 34 µM in experiment [4]; 31 µM in experiment [5]; 81 µM in experiment [6].

In the case of `CC(C)=CCC/C(C)=C/COc1ccc(C2CC2c2nnc3c4ccccc4cnn23)cc1` (stereo not drawn), the IC50 came to 45 µM in [1]; 8 µM in experiment [2]; 63 µM in [3]; 9 µM in experiment [4]; 5 µM in experiment [5]; 72 µM in experiment [6].

As to `O=C(NNc1nncc2ccccc12)C1CC1c1ccc(OC(F)(F)F)cc1` (stereo not drawn), the IC50 in experiment [1] came to 87 µM; in experiment [2], 92 µM; in [3], 85 µM; in [4], 54 µM; in experiment [5], 42 µM; in [6] it was 29 µM.

As for `FC(F)(F)COc1ccc(C2CC2c2nnc3c4ccccc4cnn23)cc1` (stereo not drawn), the half-inhibitory concentration (IC50) in experiment [1] was 64 µM; in [2], 38 µM; in experiment [3], 58 µM; in experiment [4] it was 37 µM; in experiment [5] it was 9 µM; in experiment [6], 29 µM.

As for `CC(C)=CCOc1ccc(C2CC2C(=O)NNc2nncc3ccccc23)cc1` (stereo not drawn), the IC50 in experiment [1] worked out at 82 µM; in experiment [2], 81 µM; in [3] it was 81 µM; in experiment [4], 69 µM; in [5] it was 38 µM; in experiment [6], 67 µM.

Consider `CC(C)=CCC/C(C)=C/COc1ccc(C2CC2C(=O)NNC(=O)c2ccncc2)cc1` (stereo not drawn), for which the results for the IC50 in experiment [1], in experiment [2] and in experiment [3] were 78 µM, greater than 100 µM and 84 µM, respectively.

For the compound `O=C(NNc1nncc2ccccc12)C1CC1c1ccc(OCC(F)(F)F)cc1` (stereo not drawn), the IC50 in experiment [1] was found to be 48 µM; in [2], 67 µM; in experiment [3], 25 µM; in experiment [4], 8 µM; in experiment [5], 17 µM; in experiment [6], 29 µM.

For `CC(C)=CCOc1ccc(C2CC2c2nnc3c4ccccc4cnn23)cc1` (stereo not drawn), the IC50 in experiment [1] was 56 µM; in [2], 22 µM; in [3] it was 4 µM; in experiment [4] it was 19 µM; in [5] it was 8 µM; in [6], 26 µM. Besides, the outcome in experiment [10] and in experiment [12] was Active. The outcome in [11] was inactive.

With `COc1ccc(C2CC2C(=O)NNc2nncc3ccccc23)cc1` (stereo not drawn), the IC50 in experiment [1] was found to be 96 µM; in experiment [2], 64 µM; in [3] it was 83 µM; in [4], 72 µM; in experiment [5], 48 µM; in experiment [6], 68 µM.

Consider `COc1ccc(C2CC2C(=O)NNC(=O)c2ccncc2)cc1` (stereo not drawn), for which the IC50 in [1], in [2] and in [3] was greater than 100 µM in each case.

For the compound `O=C(NNC(=O)C1CC1c1ccc(OC(F)(F)F)cc1)c1ccncc1` (stereo not drawn), the IC50 in [1] was 56 µM; in experiment [2] it was greater than 100 µM; in experiment [3], 37 µM.

Regarding `CCOc1ccc(C2CC2C(=O)NNC(=O)c2ccncc2)cc1` (stereo not drawn), the results for the half-inhibitory concentration (IC50) in [1], in experiment [2] and in [3] were 43 µM, greater than 100 µM and 63 µM, respectively.
